Assay outcomes as filed in PubChem BioAssay.
MT1-MMP act inh: blockers of MT1-MMP proenzyme processing, primary screen, HT1080 RFP-PRO-GFP cells, GFP/RFP fluorescence; Matrix metalloproteinase-14 (Homo sapiens), P50281; GFP/RFP ratio fluorescence, overnight; percent of plate control window, DMSO zero; GFP/RFP ratio change, % at 20 µM; actives 0.061% (n = 360,000); AID 651647, 2012;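 active = GFP/RFP ratio change of at least 30% with cell ATP level not reduced by more than half and red fluorescence within 50% of control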
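Test system: HT1080 cells expressing an RFP-PRO-GFP fluorescent reporter construct / Compound dosing: single-point 20 µM compound, 1% DMSO / Schedule: cells overnight before dosing, compound overnight, 37 °C, 5% CO2 / Evaluation: GFP/RFP fluorescence ratio / Control set: DMSO and RFP-L50D-GFP cell wells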
Myeloid diff 2: induction of myeloid progenitor differentiation, primary screen, cell-based, flow cytometry, MLPCN library; ER-HoxA9 myeloid progenitors, lysozyme-GFP differentiation; actives 1% (n = 360,000); calls only at 10 µM; AID 624256, 2012;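 active = normalized GFP-positive differentiation at or above the plate's own cutoff, the solvent-only control mean plus 3 SD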;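 note: cells exposed to compound for four days before flow analysis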
DAGLB inhibitor: DAGLB lipase inhibitors, primary screen, biochemical, fluorescence, HTS; Diacylglycerol lipase-beta (Homo sapiens), Q8NCG7; HEK293T DAGLB membrane lysate, EnzChek fluorogenic substrate; inhibition, % at 5.17 µM; actives 0.059% (n = 340,000); AID 504411, 2011; in the data active = inhibition above about 34%
SENP1 inh: human SENP1 catalytic domain inhibitors, primary screen, biochemical, FRET, uHTS; Sentrin-specific protease 1 (Homo sapiens), Q9P0U3; recombinant SENP1 catalytic domain, CyPet-SUMO1-YPet FRET cleavage; inhibition, % at 10 µM; actives 0.21% (n = 360,000); AID 624204, 2012;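 active = inhibition at least 30% at 10 µM, raw YFP signal under a set limit, fluorescence ratio 0.5 to 1.5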
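Material – human SENP1 catalytic domain · Input – SENP1 enzyme, 20 pM final · Compound dosing – single concentration of 10 µM compound, 0.5% DMSO final · Timing – enzyme reaction for 50 min at room temperature, dark · Measured by – FRET fluorescence in CFP and YFP emission channels · Control set – no-enzyme wells low, DMSO-plus-enzyme wells high control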
beta cell repl: inducers of MIN6 beta-cell proliferation, primary screen, ATP luminescence, uHTS | proliferation, % at 10 µM | MIN6 cells proliferation, ATPlite luminescence, 48 h; cells starved in 0.2% serum; 100% = growth in 10% serum | actives 0.29% (n = 330,000) | AID 2380, 2010;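 active = compounds whose signal lies at least 3.5 SD above the mean of all wells on their plate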
CendR NRP1 mod: modulators of CendR peptide binding to NRP-1, primary screen, biochemical, fluorescence polarization, uHTS | Neuropilin-1 (Homo sapiens), O14786 | FAM-RPARPAR peptide binding to NRP-1 | inhibition, % at 25 µM | actives 0.85% (n = 360,000) | AID 602438, 2012;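 active = inhibition or corrected inhibition above about 18%, plus a signal ratio from 0.5 to 1.5, limit read from the data, passing the limit was not always enough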
Each line names hits and unclear results; the compound was inactive in the other large screens; ! = not confirmed by another sample. An excerpt weighted towards active compounds, which were near 2.4% of everything screened.

CCOC(=O)c1c(-c2ccc(C)cc2)csc1NC(=O)/C(C#N)=C/c1ccc(O)c(OC)c1	Myeloid diff 2 active (no result: beta cell repl)
CCN1C(=O)/C(=C\c2cn(-c3ccccc3)nc2-c2cccnc2)SC1=S	CendR NRP1 mod 36 (no result: beta cell repl)
N/C(CSc1ccc(Cl)cc1)=N\S(=O)(=O)c1ccc(Cl)cc1	CendR NRP1 mod 29
Cc1ccc(C2C3CN(C(C)C)CC=C3C(C#N)=C(N)C2(C#N)C#N)cc1 (stereo unspecified)	Myeloid diff 2 active
COc1ccc(-n2nnnc2SCC(=O)NC2CCS(=O)(=O)C2)cc1 (stereo unspecified)	none
Cc1ccc2nc3c(cc(C(=O)NCCN4CCOCC4)c(=N)n3CCCN3CCOCC3)c(=O)n2c1	none (no result: Myeloid diff 2)
O=C(Nc1nc(-c2ccccc2)cs1)c1ccco1	none
CCCOc1ccc(OC(=O)Cc2ccc(OC)c(S(=O)(=O)N3CCOCC3)c2)cc1	Myeloid diff 2 active
COc1cc(O)c(C(CC(=O)N2CCOCC2)c2ccc(N(C)C)cc2)c(OC)c1 (stereo unspecified)	CendR NRP1 mod 24
COc1ccc(C(CNC(=O)C(C)Oc2ccc(Br)cc2)N2CCCC2)cc1 (stereo unspecified)	none
O=C(NN=C1c2ccccc2-c2ccccc21)c1cccc(Br)c1	none
CCNC(=O)/C(C#N)=C/c1c(N2CCCCCC2)nc2ccccn2c1=O	none
CCOc1ccccc1C(=O)N(Cc1ccccc1)Cc1cc2cc3c(cc2[nH]c1=O)OCCO3	Myeloid diff 2 active
CNc1ccccc1C(C)(C)c1cc(C)[nH]n1	none
COc1ccc(Cl)cc1NC(=O)C/C(C)=N/NC(=O)C(=O)NCc1ccccc1	none
COc1ccccc1Nc1nc(Cl)c(C=O)s1	Myeloid diff 2 active
COc1ccc(CN2C(=O)C(CC(=O)NCCCCc3ccccc3)CC(C(=O)N(C(C)C)C(C)C)=C2C)cc1 (stereo unspecified)	none (no result: beta cell repl)
COc1ccc(CNC(=O)Cc2c(C(=O)O)[nH]c3ccccc23)c(OC)c1	Myeloid diff 2 active
O=C(COC(=O)c1cccnc1Cl)NC(=O)c1ccc(OC(F)F)cc1	none
Cc1cc(N(C)C)ccc1[N+](=O)[O-]	none
Cc1cc(OCC(O)CNC(C)(C)C)ccc1Cl (stereo unspecified)	none (no result: DAGLB inhibitor)
O=C(NNC1=NCCC1)C1CC1	Myeloid diff 2 active
COc1ccc(S(=O)(=O)NCC(c2ccc3c(c2)OCO3)N2CCN(c3ccccc3)CC2)cc1 (stereo unspecified)	none
COc1ccc(-c2nn(-c3ccccc3)cc2C(=O)NC(=S)N2CCOCC2)cc1OC	none
C/C=C(/C)C(=O)O[C@@H]1c2cc(OC)c(OC)c(OC)c2-c2c(cc3c(c2OC)OCO3)C[C@H](C)[C@]1(C)O	CendR NRP1 mod 28
N=C(N=C(N)N)N1CCc2ccccc21	none
CCc1ccc(NC(=S)NC2CC3CCC(C2)N3Cc2ccco2)cc1 (stereo unspecified)	none
CCN1CCN(Cc2ccc(NC(=O)c3ccc(C)c(NC(=O)N4CCNC4=O)c3)cc2C(F)(F)F)CC1	Myeloid diff 2 active!
CC(=O)Nc1ccc(N(C(=O)CNC(=O)c2ccco2)C(C(=O)NCc2ccco2)c2ccccc2F)cc1 (stereo unspecified)	none
O=C1NC(=S)S/C1=C/c1ccc(OC(=O)c2ccco2)cc1	Myeloid diff 2 active
COc1ccc(Cc2nc3ccc(C(=O)NCCc4cccc(C)n4)cc3o2)cc1	none
COc1ccc(NC(=O)[C@@H]2CC=C[C@@H]3CCN(C4CCCCC4)C(=O)[C@@H]32)cc1	none
CCC(CC)NC(=O)c1ccc2nc[nH]c2c1	CendR NRP1 mod 29.2
Cc1cccc(NC(=O)CN2C(=O)N/C(=C/c3ccc(C)s3)C2=O)c1	Myeloid diff 2 active
NC1=NC(c2cccc(Cl)c2)N(CCc2ccc(F)cc2)C(N)=N1 (stereo unspecified)	none
Oc1ccc(-c2nccc(-c3ccc(Cl)cc3Cl)n2)cc1	CendR NRP1 mod 40
CN1C(=S)SC(N(O)C(=O)Nc2ccccc2)C1(C)C (stereo unspecified)	none
COc1ccc2[nH]cc(/C=C/c3cc[n+](C)cc3)c2c1	Myeloid diff 2 active
O=C(Cc1ccccc1)NCC(=O)N1CCN(c2ccccc2)CC1	CendR NRP1 mod 27
O=C(c1cccc(OC2CCN(Cc3cccc(OCCO)c3)CC2)c1)N1CCCC1	Myeloid diff 2 active
CCOC(=O)C(NCc1ccc(OC)cc1)(NC(C)=O)C(F)(F)F (stereo unspecified)	none
COc1ccc(S(=O)(=O)Nc2ccccc2C(=O)NC2CC2)cc1NC(C)=O	CendR NRP1 mod 27.7
COc1ccc(NC(=O)N(C)C[C@H]2Oc3ccc(NC(=O)Nc4c(C)noc4C)cc3C(=O)N([C@H](C)CO)C[C@@H]2C)cc1	none
Cc1oc(C(C)(C)C)cc1C(=O)N1CCCC1C(=O)O (stereo unspecified)	Myeloid diff 2 active
COC(=O)c1ccccc1NC(=O)c1cc2ccccc2o1	none
COc1ccc(C2=NS(=O)(=O)N(C)C(C(=O)Nc3ccc(C)cc3)=C2)cc1	none
O=C(NCc1ccccc1)C1=C[C@H](C2CCCCC2)C[C@H](OCc2ccc(CO)cc2)O1	CendR NRP1 mod 18
O=C(NCC1CC1)c1onc(CSc2nc3ccccc3[nH]2)c1C(=O)NCC1CC1	CendR NRP1 mod 26
NC(=O)C1CCN(C(=O)c2ccc3c(=O)n(Cc4ccco4)c(SCC(=O)c4ccc(F)cc4)nc3c2)CC1	none (no result: MT1-MMP act inh, Myeloid diff 2, DAGLB inhibitor, SENP1 inh, CendR NRP1 mod)
CCOC(=O)C(Oc1ccc2c(-c3ccccc3)cc(=O)oc2c1)c1ccccc1 (stereo unspecified)	Myeloid diff 2 inconclusive
CC(C)(C)c1ccc(C(=O)NNC(=S)NC(=O)c2cccnc2)cc1	none
CCOC(=O)C1=C(CSc2nc(-c3ccccc3)ccc2C#N)OC(N)=C(C#N)C1c1cccnc1 (stereo unspecified)	Myeloid diff 2 active
CCOC(=O)c1cn(-c2ccc([N+](=O)[O-])cc2)c2cc(Cl)c([N+](=O)[O-])cc2c1=O	Myeloid diff 2 active
COc1ccc2c(c1O)Cc1ccccc1C2=O	MT1-MMP act inh 35
